How the values were obtained:
Hepatitis C virus [1] = experiment: Antiviral activity against Hepatitis C virus subtype 1b expressing NS3 D168G mutant infected in HuH7 cells after 48 hrs by luciferase reporter assay; format: functional, organism-based, Hepacivirus hominis; settings: genotype 1b, Huh-7, 48 h
Method in brief: (§1)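 Genotype 1b con1 subgenomic bicistronic replicon (clone ET) with luciferase reporter and adaptive mutations E1202G, T1280I, K1846T, carrying site-directed NS3 single or double mutations. 10 μg wild-type or mutant replicon RNA electroporated into Huh7-lunet cells, seeded 4,000 cells/well over a nine-point inhibitor dilution series, 48 h at 37°C, 5% CO2, then luminescence read. EC50 taken as median of individual experiments; fold change relative to parental replicon EC50.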

Hepatitis C virus [2] = experiment: Ratio of EC50 for Hepatitis C virus subtype 1b expressing NS3 V36 M mutant to EC50 for Hepatitis C virus subtype 1b expressing WT NS3 infected in HuH7 cells after 48 hrs by luciferase reporter assay; format: functional, Hepacivirus hominis, genotype 1b, Huh-7
Method in brief: (§2)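 Transient replicon assay: site-directed single or multiple NS3 mutations engineered into genotype 1b (con1, clone ET) subgenomic bicistronic replicon with luciferase reporter and adaptive mutations E1202G, T1280I, K1846T. Huh7-lunet cells electroporated with 10 μg wild-type or mutant replicon RNA, seeded 4,000 cells/well with nine-point inhibitor dilution; 48 h, 37°C, 5% CO2; luminescence read-out. EC50 as median of individual experiments; fold change versus parental replicon EC50.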

Hepatitis C virus [3] = experiment: Antiviral activity against Hepatitis C virus subtype 1b expressing NS3 Q80H and D168E mutant infected in HuH7 cells after 48 hrs by luciferase reporter assay; format: functional, organism-based, Hepacivirus hominis; settings: genotype 1b, Huh-7, 48 h; method in brief: as §1
Hepatitis C virus [4] = experiment: Antiviral activity against Hepatitis C virus subtype 1b expressing NS3 Q80R and D168A mutant infected in HuH7 cells after 48 hrs by luciferase reporter assay; format: functional, organism-based, Hepacivirus hominis; settings: genotype 1b, Huh-7, 48 h; method in brief: as §1
Hepatitis C virus [5] = experiment: Ratio of EC50 for Hepatitis C virus subtype 1b expressing NS3 V36L mutant to EC50 for Hepatitis C virus subtype 1b expressing WT NS3 infected in HuH7 cells after 48 hrs by luciferase reporter assay; format: functional, Hepacivirus hominis, genotype 1b, Huh-7; method in brief: as §2
Hepatitis C virus [6] = experiment: Antiviral activity against Hepatitis C virus subtype 1b expressing NS3 D168T mutant infected in HuH7 cells after 48 hrs by luciferase reporter assay; format: functional, organism-based, Hepacivirus hominis; settings: genotype 1b, Huh-7, 48 h; method in brief: as §1
Hepatitis C virus [7] = experiment: Antiviral activity against Hepatitis C virus subtype 1b expressing NS3 R155Q mutant infected in HuH7 cells after 48 hrs by luciferase reporter assay; format: functional, organism-based, Hepacivirus hominis; settings: genotype 1b, Huh-7, 48 h; method in brief: as §1
Hepatitis C virus [8] = experiment: Antiviral activity against Hepatitis C virus subtype 1b expressing NS3 D168V mutant infected in HuH7 cells after 48 hrs by luciferase reporter assay; format: functional, organism-based, Hepacivirus hominis; settings: genotype 1b, Huh-7, 48 h; method in brief: as §1
Hepatitis C virus [9] = experiment: Antiviral activity against Hepatitis C virus subtype 1b expressing NS3 V170T mutant infected in HuH7 cells after 48 hrs by luciferase reporter assay; format: functional, organism-based, Hepacivirus hominis; settings: genotype 1b, Huh-7, 48 h; method in brief: as §1
Hepatitis C virus [10] = experiment: Ratio of EC50 for Hepatitis C virus subtype 1b expressing NS3 F43S and D168E mutant to EC50 for Hepatitis C virus subtype 1b expressing WT NS3 infected in HuH7 cells after 48 hrs by luciferase reporter assay; format: functional, Hepacivirus hominis, genotype 1b, Huh-7; method in brief: as §2
Hepatitis C virus [11] = experiment: Ratio of EC50 for Hepatitis C virus subtype 1b expressing NS3 A156S mutant to EC50 for Hepatitis C virus subtype 1b expressing WT NS3 infected in HuH7 cells after 48 hrs by luciferase reporter assay; format: functional, Hepacivirus hominis, genotype 1b, Huh-7; method in brief: as §1
Hepatitis C virus [12] = experiment: Ratio of EC50 for Hepatitis C virus subtype 1b expressing NS3 T54A mutant to EC50 for Hepatitis C virus subtype 1b expressing WT NS3 infected in HuH7 cells after 48 hrs by luciferase reporter assay; format: functional, Hepacivirus hominis, genotype 1b, Huh-7; method in brief: as §2
Hepatitis C virus [13] = experiment: Antiviral activity against Hepatitis C virus subtype 1b expressing NS3 D168N mutant infected in HuH7 cells after 48 hrs by luciferase reporter assay; format: functional, organism-based, Hepacivirus hominis; settings: genotype 1b, Huh-7, 48 h; method in brief: as §1
Hepatitis C virus [14] = experiment: Antiviral activity against Hepatitis C virus subtype 1b expressing NS3 R155K mutant infected in HuH7 cells after 48 hrs by luciferase reporter assay; format: functional, organism-based, Hepacivirus hominis; settings: genotype 1b, Huh-7, 48 h; method in brief: as §1
Hepatitis C virus [15] = experiment: Ratio of EC50 for Hepatitis C virus subtype 1b expressing NS3 D168Y mutant to EC50 for Hepatitis C virus subtype 1b expressing WT NS3 infected in HuH7 cells after 48 hrs by luciferase reporter assay; format: functional, Hepacivirus hominis, genotype 1b, Huh-7; method in brief: as §2
Hepatitis C virus [16] = experiment: Ratio of EC50 for Hepatitis C virus subtype 1b expressing NS3 Q80L mutant to EC50 for Hepatitis C virus subtype 1b expressing WT NS3 infected in HuH7 cells after 48 hrs by luciferase reporter assay; format: functional, Hepacivirus hominis, genotype 1b, Huh-7; method in brief: as §2
Hepatitis C virus [17] = experiment: Antiviral activity against Hepatitis C virus subtype 1b expressing NS3 V36L mutant infected in HuH7 cells after 48 hrs by luciferase reporter assay; format: functional, organism-based, Hepacivirus hominis; settings: genotype 1b, Huh-7, 48 h; method in brief: as §1
Hepatitis C virus [18] = experiment: Ratio of EC50 for Hepatitis C virus subtype 1b expressing NS3 F43S and Q80R mutant to EC50 for Hepatitis C virus subtype 1b expressing WT NS3 infected in HuH7 cells after 48 hrs by luciferase reporter assay; format: functional, Hepacivirus hominis, genotype 1b, Huh-7; method in brief: as §2
Hepatitis C virus [19] = experiment: Antiviral activity against Hepatitis C virus subtype 1b expressing NS3 D168H mutant infected in HuH7 cells after 48 hrs by luciferase reporter assay; format: functional, organism-based, Hepacivirus hominis; settings: genotype 1b, Huh-7, 48 h; method in brief: as §1
Hepatitis C virus [20] = experiment: Antiviral activity against Hepatitis C virus subtype 1b expressing NS3 R155I mutant infected in HuH7 cells after 48 hrs by luciferase reporter assay; format: functional, organism-based, Hepacivirus hominis; settings: genotype 1b, Huh-7, 48 h; method in brief: as §1
Hepatitis C virus [21] = experiment: Ratio of EC50 for Hepatitis C virus subtype 1b expressing NS3 A156G mutant to EC50 for Hepatitis C virus subtype 1b expressing WT NS3 infected in HuH7 cells after 48 hrs by luciferase reporter assay; format: functional, Hepacivirus hominis, genotype 1b, Huh-7; method in brief: as §1
Hepatitis C virus [22] = experiment: Ratio of EC50 for Hepatitis C virus subtype 1b expressing NS3 D168V mutant to EC50 for Hepatitis C virus subtype 1b expressing WT NS3 infected in HuH7 cells after 48 hrs by luciferase reporter assay; format: functional, Hepacivirus hominis, genotype 1b, Huh-7; method in brief: as §2
Hepatitis C virus [23] = experiment: Antiviral activity against Hepatitis C virus subtype 1b expressing NS3 D168E mutant infected in HuH7 cells after 48 hrs by luciferase reporter assay; format: functional, organism-based, Hepacivirus hominis; settings: genotype 1b, Huh-7, 48 h; method in brief: as §1
Hepatitis C virus [24] = experiment: Antiviral activity against Hepatitis C virus subtype 1b expressing NS3 D168Y mutant infected in HuH7 cells after 48 hrs by luciferase reporter assay; format: functional, organism-based, Hepacivirus hominis; settings: genotype 1b, Huh-7, 48 h; method in brief: as §1
Hepatitis C virus [25] = experiment: Antiviral activity against Hepatitis C virus subtype 1b expressing WT NS3 infected in HuH7 cells after 48 hrs by luciferase reporter assay; format: functional, organism-based, Hepacivirus hominis; settings: genotype 1b, Huh-7, 48 h
Method in brief: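 Huh7-lunet cells were electroporated with 10 μg wild-type genotype 1b subgenomic replicon RNA (clone ET; luciferase reporter; E1202G, T1280I, K1846T). They were seeded at 4,000 cells/well over a nine-point compound dilution series. After 48 h at 37°C, 5% CO2, luciferase reagent was added 1:1, followed by 10–20 min in the dark and a luminescence read. EC50 is the median of individual-experiment EC50s.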

Hepatitis C virus [26] = experiment: Ratio of EC50 for Hepatitis C virus subtype 1b expressing NS3 D168T mutant to EC50 for Hepatitis C virus subtype 1b expressing WT NS3 infected in HuH7 cells after 48 hrs by luciferase reporter assay; format: functional, Hepacivirus hominis, genotype 1b, Huh-7; method in brief: as §2
Hepatitis C virus [27] = experiment: Antiviral activity against Hepatitis C virus subtype 1b expressing NS3 T54A mutant infected in HuH7 cells after 48 hrs by luciferase reporter assay; format: functional, organism-based, Hepacivirus hominis; settings: genotype 1b, Huh-7, 48 h; method in brief: as §1
Hepatitis C virus [28] = experiment: Ratio of EC50 for Hepatitis C virus subtype 1b expressing NS3 R155Q mutant to EC50 for Hepatitis C virus subtype 1b expressing WT NS3 infected in HuH7 cells after 48 hrs by luciferase reporter assay; format: functional, Hepacivirus hominis, genotype 1b, Huh-7; method in brief: as §2
Hepatitis C virus [29] = experiment: Ratio of EC50 for Hepatitis C virus subtype 1b expressing NS3 D168E mutant to EC50 for Hepatitis C virus subtype 1b expressing WT NS3 infected in HuH7 cells after 48 hrs by luciferase reporter assay; format: functional, Hepacivirus hominis, genotype 1b, Huh-7; method in brief: as §2

Structure (SMILES)	EC50 (Hepatitis C virus [1])	Ratio EC50 (Hepatitis C virus [2])	Ratio EC50 (Hepatitis C virus [5])	EC50 (Hepatitis C virus [6])	EC50 (Hepatitis C virus [7])	Ratio EC50 (Hepatitis C virus [11])	Ratio EC50 (Hepatitis C virus [12])	EC50 (Hepatitis C virus [13])	EC50 (Hepatitis C virus [14])	Ratio EC50 (Hepatitis C virus [15])	EC50 (Hepatitis C virus [17])	EC50 (Hepatitis C virus [19])	Ratio EC50 (Hepatitis C virus [21])	EC50 (Hepatitis C virus [23])	EC50 (Hepatitis C virus [24])	EC50 (Hepatitis C virus [25])	Ratio EC50 (Hepatitis C virus [26])	EC50 (Hepatitis C virus [27])	Ratio EC50 (Hepatitis C virus [28])	Ratio EC50 (Hepatitis C virus [29])	further results
CC(C)(C)NC(=O)N[C@H](C(=O)N1C[C@H]2[C@@H]([C@H]1C(=O)NC(CC1CCC1)C(=O)C(N)=O)C2(C)C)C(C)(C)C (stereo partly specified) [BOCEPREVIR]	63 nM	1.8	1.6	299 nM	174 nM	3.5	2.1	101 nM	743 nM	2.4	110 nM	73 nM	2.1	69 nM	193 nM	148 nM	1.1	268 nM	1.4	0.8	EC50 (Hepatitis C virus [3]): 20 nM; EC50 (Hepatitis C virus [4]): 113 nM; EC50 (Hepatitis C virus [8]): 83 nM; EC50 (Hepatitis C virus [9]): 210 nM; Ratio EC50 (Hepatitis C virus [10]): 3.2; Ratio EC50 (Hepatitis C virus [16]): 0.9; Ratio EC50 (Hepatitis C virus [18]): 7.4; EC50 (Hepatitis C virus [20]): 5340 nM; Ratio EC50 (Hepatitis C virus [22]): 0.5
COc1ccc2c(O[C@@H]3C[C@H]4C(=O)N[C@]5(C(=O)O)C[C@H]5/C=C\CCCCC[C@H](NC(=O)OC5CCCC5)C(=O)N4C3)cc(-c3csc(NC(C)C)n3)nc2c1 [CILUPREVIR]	35 nM	1.2	1	520 nM	248 nM	2.8	0.6	18 nM	489 nM	2488	1.4 nM	215 nM	12	40 nM	2100 nM	0.8 nM	844	0.7 nM	242	65	EC50 (Hepatitis C virus [3]): 52 nM; EC50 (Hepatitis C virus [4]): 1040 nM; EC50 (Hepatitis C virus [8]): 1810 nM; EC50 (Hepatitis C virus [9]): 4.8 nM; Ratio EC50 (Hepatitis C virus [10]): 12; Ratio EC50 (Hepatitis C virus [16]): 1.2; Ratio EC50 (Hepatitis C virus [18]): 0.6; EC50 (Hepatitis C virus [20]): 29 nM; Ratio EC50 (Hepatitis C virus [22]): 3213
COc1ccc2c(O[C@@H]3C[C@H]4C(=O)N[C@]5(C(=O)NS(=O)(=O)C6CC6)C[C@H]5/C=C\CCCCN(C)C(=O)[C@@H]4C3)cc(-c3nc(C(C)C)cs3)nc2c1C [SIMEPREVIR]	42 nM	2	1.7	4090 nM	21 nM	0.3	0.6	79 nM	260 nM	666	18 nM	5660 nM	16	302 nM	6240 nM	11 nM	308	5.9 nM	1.6	40	EC50 (Hepatitis C virus [3]): 1360 nM; EC50 (Hepatitis C virus [4]): 16900 nM; EC50 (Hepatitis C virus [8]): 17900 nM; EC50 (Hepatitis C virus [9]): 52 nM; Ratio EC50 (Hepatitis C virus [10]): 694; Ratio EC50 (Hepatitis C virus [16]): 2.1; Ratio EC50 (Hepatitis C virus [18]): 286; EC50 (Hepatitis C virus [20]): 6.6 nM; Ratio EC50 (Hepatitis C virus [22]): 2591
CCC[C@H](NC(=O)[C@@H]1[C@H]2CCC[C@H]2CN1C(=O)[C@@H](NC(=O)[C@@H](NC(=O)c1cnccn1)C1CCCCC1)C(C)(C)C)C(=O)C(=O)NC1CC1 [TELAPREVIR]		10	3.1	181 nM	570 nM	20	7.5	147 nM	1470 nM	1.2	300 nM	102 nM	0.6	113 nM	187 nM	150 nM	1	1560 nM	2.5	0.6	

Reference: ChEMBL document CHEMBL1671684, “In vitro resistance profile of the hepatitis C virus NS3/4A protease inhibitor TMC435” (Antimicrob Agents Chemother, 2010)
